From ChEMBL document CHEMBL4808174, “Exploring Heteroaromatic Rings as a Replacement for the Labile Amide of Antiplasmodial Pantothenamides” (J Med Chem, 2021)
Active and inactive are the calls of the source. No cut-off for these calls is given here.

Tests used:
[1] = Antiproliferative activity against human HFF cells assessed as cell proliferation at 100 uM incubated for 3 to 4 days in presence of 1 uM pantothenate by SYBR assay
[2] = Selectivity index, ratio of IC50 for human HFF cells to IC50 for Plasmodium falciparum in presence of 1 uM pantothenate; assay type: toxicity; conditions: HFF cells versus Plasmodium falciparum, read-out: Ratio IC50
How it was run: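 HFF cells grown 3-4 days in RPMI 1640 with 10% bovine calf serum and antibiotics, with compound up to 200 μM; SYBR Safe-based read-out. Selectivity index = HFF IC50 divided by P. falciparum IC50 at 1 μM pantothenate. Where HFF inhibition stayed below 50%, 200 μM (or 100 μM) was used as the HFF value to set limits.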

[3] = Antiproliferative activity against human HFF cells assessed as cell proliferation at 200 uM incubated for 3 to 4 days in presence of 1 uM pantothenate by SYBR assay
[4] = tested on: Plasmodium falciparum; test: Antiplasmodial activity against ring stage Plasmodium falciparum 3D7 infected in human erythrocytes assessed as inhibition of parasite growth incubated for 96 hrs in presence of 1 uM pantothenate by SYBR Green I dye based fluorescence assay; assay type: functional, organism-based; conditions: 3D7, Erythrocyte
How it was run: (§1)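 P. falciparum 3D7 ring stages at 0.5% parasitemia and 1% hematocrit in Albumax II medium. Where specified, 100 μM sodium pantothenate was added. Incubation 96 h, then freeze-thaw and SYBR Safe lysis-buffer fluorescence. Chloroquine 0.25-25 μM served as zero-proliferation control. Experiments in triplicate; 100 μM pantothenate data from two experiments.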

[5] = Apparent permeability of the compound across apical to basolateral side in human Caco-2 cells at 20 uM
[6] = tested on: Plasmodium berghei; test: Antiplasmodial activity against Plasmodium berghei ANKA infected in BALB/c mouse model of malaria assessed as reduction in parasitemia at 100 mg/kg/day, ip for 2 days by Giemsa staining based flow cytometry analysis; assay type: functional, organism-based; conditions: time 2.0 day
How it was run: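 Female BALB/c mice, 8-12 weeks, infected ip with 1 × 10⁵ P. berghei ANKA-infected erythrocytes. Once parasitemia reached 0.4-1.5% (5 mice per group), 100 mg/kg was given ip in 150 mM NaCl containing 20.9% v/v DMSO; second dose at 24 h. Daily tail-bleed parasitemia was read by Giemsa-stained thin smear or by flow cytometry (JC-1, Hoechst 33342, anti-CD45/CD71/TER119).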

[7] = Metabolic stability in human liver microsomes assessed as intrinsic clearance at 1 uM in presence of absence of NADPH regenerating system measured per mg protein by LC-MS analysis; assay type: ADME, Microsome; conditions: read-out: CLH
How it was run: (§2)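 Stability in mouse or human liver microsomes was measured with and without an NADPH-regenerating system, giving in vitro t1/2 and intrinsic clearance in μL/min/mg protein.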

[8] = Drug concentration in BALB/c mouse plasma at 100 mg/kg/day, ip measured after 2 days; assay type: ADME, organism-based; conditions: whole blood, in the assay text read “whole blood” for “plasma”
How it was run: (§3)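 Dosing was 100 mg/kg ip in P. berghei-infected female BALB/c mice, repeated at 24 h. 10 μL tail whole blood was sampled by microsampling device at 3 h, at ~24 h (before the second dose) and at 48 h. Samples were extracted with 80% acetonitrile using diazepam as internal standard and quantified by LC-MS MRM against a spiked-blood standard curve of 5 ng/mL-20 μg/mL. LLQ was 16 or 17 nM. Mean of five mice.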

[9] = Metabolic stability in human liver microsomes assessed as half life at 1 uM in presence or absence of NADPH regenerating system by LC-MS analysis; assay type: ADME, Microsome
How it was run: as §2

[10] = Metabolic stability in mouse liver microsomes assessed as half life at 1 uM in presence or absence of NADPH regenerating system by LC-MS analysis; assay type: ADME, Microsome
How it was run: as §2

[11] = Metabolic stability in mouse liver microsomes assessed as intrinsic clearance at 1 uM in presence or absence of NADPH regenerating system measured per mg protein by LC-MS analysis; assay type: ADME, Microsome; conditions: read-out: CLH
How it was run: as §2

[12] = Drug degradation in human liver microsomes after 60 mins; assay type: ADME, Microsome; conditions: read-out: Drug degradation
How it was run: (§4)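 Degradation in mouse or human liver microsomes was followed over 60 min, with and without an NADPH-regenerating system.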

[13] = Drug degradation in mouse liver microsomes after 60 mins; assay type: ADME, Microsome; conditions: read-out: Drug degradation
How it was run: as §4

[14] = Drug concentration in BALB/c mouse plasma at 100 mg/kg/day, ip measured after 1 day; assay type: ADME, organism-based; conditions: whole blood, in the assay text read “whole blood” for “plasma”
How it was run: as §3

[15] = tested on: Plasmodium falciparum; test: Antiplasmodial activity against ring stage Plasmodium falciparum 3D7 infected in human erythrocytes assessed as inhibition of parasite growth incubated for 96 hrs in presence of 100 uM pantothenate by SYBR Green I dye based fluorescence assay; assay type: functional, organism-based; conditions: 3D7, Erythrocyte
How it was run: as §1

[16] = tested on: Plasmodium falciparum; test: Antiplasmodial activity against ring stage Plasmodium falciparum 3D7 infected in human erythrocytes assessed as inhibition of parasite growth incubated for 24 hrs by SYBR Green I dye based fluorescence assay; assay type: functional, organism-based; conditions: Erythrocyte
How it was run: (§5)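 Triple-sorbitol-synchronized 3D7 ring-stage cultures at 0.5% parasitemia and 1% hematocrit were exposed to compound at ten concentrations at 37 °C in 96% N₂, 3% CO₂, 1% O₂. After 5, 10, 24 or 48 h, cells were washed three times and resuspended without compound. Total culture time 96 h, then SYBR Safe fluorescence. Three experiments in triplicate.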

[17] = tested on: Plasmodium knowlesi; test: Antiplasmodial activity against Plasmodium knowlesi infected in human erythrocytes assessed as inhibition of parasite growth incubated for 72 hrs in presence of 1 uM pantothenate by SYBR Green I dye based fluorescence assay; assay type: functional, organism-based; conditions: Erythrocyte
[18] = tested on: Plasmodium falciparum; test: Antiplasmodial activity against ring stage Plasmodium falciparum 3D7 infected in human erythrocytes assessed as inhibition of parasite growth at 100 uM pretreated with compound followed by parasite infection by SYBR Green I dye based fluorescence assay; assay type: functional, organism-based; conditions: Erythrocyte
[19] = tested on: Plasmodium falciparum; test: Antiplasmodial activity against ring stage Plasmodium falciparum 3D7 infected in human erythrocytes assessed as inhibition of parasite growth incubated for 48 hrs by SYBR Green I dye based fluorescence assay; assay type: functional, organism-based; conditions: Erythrocyte
How it was run: as §5

[20] = tested on: Plasmodium falciparum; test: Antiplasmodial activity against ring stage Plasmodium falciparum 3D7 infected in human erythrocytes assessed as inhibition of parasite growth incubated for 10 hrs by SYBR Green I dye based fluorescence assay; assay type: functional, organism-based; conditions: Erythrocyte
How it was run: as §5

[21] = Drug concentration in BALB/c mouse plasma at 100 mg/kg/day, ip measured after 3 hrs; assay type: ADME, organism-based; conditions: whole blood, in the assay text read “whole blood” for “plasma”
How it was run: as §3

[22] = tested on: Plasmodium falciparum; test: Antiplasmodial activity against ring stage Plasmodium falciparum NF54 infected in human erythrocytes assessed as inhibition of parasite growth incubated for 72 hrs in presence of pantothenate by SYBR Green dye based fluorescence assay; assay type: functional, organism-based; conditions: NF54, Erythrocyte
[23] = Drug degradation in mouse liver microsomes in presence of NADPH after 60 mins; assay type: ADME, Microsome; conditions: 1 h
How it was run: as §4

[24] = Drug degradation in mouse liver microsomes in absence of NADPH after 60 mins; assay type: ADME, Microsome; conditions: read-out: Drug degradation
How it was run: as §4

Row | SMILES | proliferation at 100 µM [1] | selectivity ratio at 1 µM [2] | proliferation at 200 µM [3] | IC50 [4] | further results
1 | CCCCCc1cc(CNC(=O)[C@H](O)C(C)(C)CO)n[nH]1 | 88% | > 27 | 89% | 7400 nM | 
2 | CCCCCc1noc(CNC(=O)[C@H](O)C(C)(C)CO)n1 | 91% | > 37 | 90% | 5300 nM | 
3 | CCCCc1cc(CNC(=O)[C@H](O)C(C)(C)CO)on1 | 97% | > 1000 | 101% | 190 nM | 
4 | CCCCCCc1cc(CNC(=O)[C@H](O)C(C)(C)CO)on1 | 97% | > 90 | 87% | 2200 nM | 
5 | CC(C)(CO)[C@@H](O)C(=O)NCc1cc(CCc2ccccc2)no1 | 102% | > 18 | 113% | 11000 nM | 
6 | CC(C)NCC(O)COc1cccc2ccccc12 (stereo not drawn) [PROPRANOLOL] |  |  |  |  | Papp A→B at 20 µM [5]: 49 ×10⁻⁶ cm/s
7 | CCCCCCn1cc(CNC(=O)[C@H](O)C(C)(C)CO)nn1 |  |  |  | 55 nM | 
8 | CCCCCc1ccc(CNC(=O)[C@H](O)C(C)(C)CO)s1 | 58% | 35 | 16% | 2800 nM | 
9 | CCCCCn1cc(CNC(=O)[C@H](O)C(C)(C)CO)nn1 | 88% | > 3500 | 77% | 56 nM | Activity [6]: inactive; Papp A→B at 20 µM [5]: 13 ×10⁻⁶ cm/s; microsomal CLint at 1 µM [7]: < 7 µL/min/mg; concentration at 48 h [8]: < 16 nM; half-life at 1 µM [9]: > 4.25 h; half-life at 1 µM [10]: > 4.25 h; microsomal CLint at 1 µM [11]: < 7 µL/min/mg; metabolised at 1 h [12]: < 15%; metabolised at 1 h [13]: < 15%; concentration at 24 h [14]: < 16 nM; IC50 [15]: > 250 nM; Activity [16]: Active; IC50 [17]: 28 nM; Activity [18]: inactive; Activity [19]: Active; Activity [20]: inactive; concentration at 3 h [21]: 1100 nM
10 | CCCCCCc1cc(CNC(=O)[C@H](O)C(C)(C)CO)no1 | 78% | > 830 | 60% | 240 nM | 
11 | CC(C)(CO)[C@@H](O)C(=O)NCc1cc(CCc2ccccc2)on1 | 94% | > 33 | 95% | 5900 nM | 
12 | NNC(=O)N1C(=O)c2cc(S(=O)(=O)[O-])cc3c(N)c(S(=O)(=O)[O-])cc(c23)C1=O.[Li+].[Li+] [LUCIFER YELLOW] |  |  |  |  | Papp A→B at 20 µM [5]: < 1 ×10⁻⁶ cm/s
13 | CCCCCn1cnc(CNC(=O)[C@H](O)C(C)(C)CO)c1 | 91% | > 14 | 103% | 14000 nM | 
14 | CCCCCc1cnc(CNC(=O)[C@H](O)C(C)(C)CO)o1 | 98% | > 8.6 | 82% | 23000 nM | 
15 | CCCCCc1ncc(CNC(=O)[C@H](O)C(C)(C)CO)o1 | 87% | 1.2 | 35% | 80000 nM | 
16 | CCCCCc1cc(CNC(=O)[C@H](O)C(C)(C)CO)on1 | 100% | > 310 | 88% | 630 nM | IC50 [15]: > 12000 nM
17 | CCCCCc1nnc(CNC(=O)[C@H](O)C(C)(C)CO)s1 | 90% | > 200 | 88% | 960 nM | IC50 [15]: 26000 nM
18 | CCCCCC(=O)NCCNC(=O)[C@H](O)C(C)(C)CO |  |  |  |  | IC50 [22]: 630 nM
19 | CCCCc1cc(CNC(=O)[C@H](O)C(C)(C)CO)no1 | 95% | > 2700 | 74% | 72 nM | 
20 | CCCCCc1cc(CCNC(=O)[C@H](O)C(C)(C)CO)on1 | 97% | > 41 | 95% | 4800 nM | 
21 | CCCCCc1nnc(CNC(=O)[C@H](O)C(C)(C)CO)[nH]1 | 84% | > 5 | 71% | 40000 nM | 
22 | CCCCCc1nnc(CNC(=O)[C@H](O)C(C)(C)CO)o1 | 108% | > 2.8 | 91% | 71000 nM | 
23 | CCCCCn1ncc(CNC(=O)[C@H](O)C(C)(C)CO)n1 | 97% | > 7.1 | 103% | 28000 nM | 
24 | CCCCCc1nc(CNC(=O)[C@H](O)C(C)(C)CO)no1 | 111% | > 110 | 100% | 1800 nM | IC50 [15]: > 12000 nM
25 | CCN(CC)CCCC(C)Nc1ccnc2cc(Cl)ccc12 (stereo not drawn) |  |  |  |  | Activity [18]: inactive
26 | CCCCCn1cnc(CNC(=O)[C@H](O)C(C)(C)CO)n1 | 101% |  | 106% | > 100000 nM | 
27 | CCCCCc1cc(CNC(=O)[C@H](O)C(C)(C)CO)no1 | 104% | > 1200 | 71% | 160 nM | Stabilty [23]: Unstable; Activity [6]: inactive; Papp A→B at 20 µM [5]: 55 ×10⁻⁶ cm/s; microsomal CLint at 1 µM [7]: 11 µL/min/mg; concentration at 48 h [8]: < 17 nM; half-life at 1 µM [9]: 2.53 h; half-life at 1 µM [10]: 0.55 h; microsomal CLint at 1 µM [11]: 53 µL/min/mg; concentration at 24 h [14]: < 17 nM; IC50 [15]: > 1000 nM; metabolised at 1 h [24]: 20%; Activity [16]: Active; IC50 [17]: 6.1 nM; Activity [18]: inactive; Activity [19]: Active; Activity [20]: inactive; concentration at 3 h [21]: 72 nM
28 | CCCCCn1cc(CNC(=O)[C@H](O)C(C)(C)CO)cn1 | 102% | > 5 | 85% | 34000 nM | 
